From ChEMBL document CHEMBL1152930, “Discovery of tetrahydrotetramethylnaphthalene analogs as adult T-cell leukemia cell-selective proliferation inhibitors in a small chemical library constructed based on multi-template hypothesis” (Bioorg Med Chem, 2009) come the findings set out here.

Test [1] has as its system MOLT-4. In words: Antiproliferative activity against HTLV1-deficient human MOLT4 cells after 4 days by MTT assay. It counts as functional, cell-based. The following applies: MOLT-4, 96 h. Summed up:
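Cells were cultured without or with a range of test-compound concentrations for 4 days. Viable cell number was then measured by MTT, and IC50 values were calculated from it. The same protocol was run in parallel on S1T cells, an ATL patient-derived line.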

The nature of test [2]: Antiproliferative activity against HTLV1-carrying human S1T cells isolated from peripheral blood mononuclear cells of adult T leukemic patient after 4 days by MTT assay. It counts as functional. The following applies: 96 h. In outline: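 Cells grown 4 days without or with a range of compound concentrations; viable cell number read by MTT; IC₅₀ calculated from the resulting data.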

Test [3] deals with MOLT-4. In words: Selectivity index, ratio of IC50 for HTLV1-deficient human MOLT4 cells to IC50 for HTLV1-carrying S1T cells isolated from peripheral blood mononuclear cells of adult T leukemic patient. It counts as functional. In outline: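 SI taken as IC₅₀ in MOLT-4 over IC₅₀ in S1T cells. Both IC₅₀ values come from 4-day MTT viable-cell counts over a range of concentrations.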

In another test the test system is Jurkat. In words: Antiproliferative activity against human Jurkat cells. It counts as functional, cell-based.
The test system of a further test is HL-60. In words: Antiproliferative activity against human HL60 cells. It counts as functional, cell-based.
Test [4] has as its system MOLT-4. In words: Antiproliferative activity against human MOLT4 cells. It counts as functional, cell-based.
For the next test, the system named is U-937. In words: Antiproliferative activity against human U937 cells. It counts as functional, cell-based.
Test [5] is described as follows: Induction of apoptosis in HTLV1-carrying human S1T cells isolated from peripheral blood mononuclear cells of adult T leukemic patient at 20 uM after 24 hrs using fluorescein isothiocyanate-conjugated annexin V staining by FACS analysis. It counts as functional. In outline:
(§1)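 Cells seeded at 1 × 10⁶/ml and held with or without 20 µM compound for 24 or 48 h. Apoptotic cells given as %; relative values are the ratio of treated to untreated apoptosis %.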

Test [6] can be described thus: Cell cycle arrest in HTLV1-carrying human S1T cells isolated from peripheral blood mononuclear cells of adult T leukemic patient assessed as accumulation at G0/G1 phase at 20 uM after 24 hrs using propidium iodide/RNA staining buffer by FACS analysis. It counts as functional. Summed up:
(§2)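 Cells seeded at 1 × 10⁶/ml with or without 20 µM compound for 24 h. Then PBS wash, fixing in 1% paraformaldehyde, permeabilising in 70% ethanol and 15 min propidium iodide/RNA staining. Phase populations given as % of cells.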

A short description of test [7]: Induction of apoptosis in HTLV1-carrying human S1T cells isolated from peripheral blood mononuclear cells of adult T leukemic patient at 20 uM after 48 hrs using fluorescein isothiocyanate-conjugated annexin V staining by FACS analysis relative to control. It counts as functional. In outline: as §1
Test [8] is described as follows: Induction of apoptosis in HTLV1-carrying human S1T cells isolated from peripheral blood mononuclear cells of adult T leukemic patient at 20 uM after 24 hrs using fluorescein isothiocyanate-conjugated annexin V staining by FACS analysis relative to control. It counts as functional. Summed up: as §1
Test [9] has as its system MOLT-4. In words: Cell cycle arrest in HTLV1-deficient human MOLT4 cells assessed as accumulation at G2/M phase at 20 uM after 24 hrs using propidium iodide/RNA staining buffer by FACS analysis. It counts as functional. In outline:
as §2

Test [10] deals with MOLT-4. In words: Induction of apoptosis in HTLV1-deficient human MOLT4 cells at 20 uM after 24 hrs using fluorescein isothiocyanate-conjugated annexin V staining by FACS analysis. It counts as functional. In outline:
as §1

The test system of test [11] is MOLT-4. In words: Cell cycle arrest in HTLV1-deficient human MOLT4 cells assessed as accumulation at G0/G1 phase at 20 uM after 24 hrs using propidium iodide/RNA staining buffer by FACS analysis. It counts as functional. Summed up: as §2
Test [12] in a line: Cell cycle arrest in HTLV1-carrying human S1T cells isolated from peripheral blood mononuclear cells of adult T leukemic patient assessed as accumulation at G2/M phase at 20 uM after 24 hrs using propidium iodide/RNA staining buffer by FACS analysis. It counts as functional. In outline: as §2
For test [13], the system named is MOLT-4. In words: Cell cycle arrest in HTLV1-deficient human MOLT4 cells assessed as accumulation at S phase at 20 uM after 24 hrs using propidium iodide/RNA staining buffer by FACS analysis. It counts as functional. Summed up: as §2
A short description of test [14]: Cell cycle arrest in HTLV1-carrying human S1T cells isolated from peripheral blood mononuclear cells of adult T leukemic patient assessed as accumulation at S phase at 20 uM after 24 hrs using propidium iodide/RNA staining buffer by FACS analysis. It counts as functional. Summed up: as §2
A short description of test [15]: Induction of apoptosis in HTLV1-carrying human S1T cells isolated from peripheral blood mononuclear cells of adult T leukemic patient at 20 uM after 48 hrs using fluorescein isothiocyanate-conjugated annexin V staining by FACS analysis. It counts as functional. Summed up:
as §1

For test [16], the system named is MOLT-4. In words: Induction of apoptosis in HTLV1-deficient human MOLT4 cells at 20 uM after 48 hrs using fluorescein isothiocyanate-conjugated annexin V staining by FACS analysis. It counts as functional. In outline: as §1

A value given as a limit tells only on which side of the number the result lay.

As for `CC1(C)CCC(C)(C)c2ccccc21`, the IC50 (in the test on MOLT-4 [1]; in [2]) was greater than 100 µM in each case.

For `CC1(C)CCC(C)(C)c2cc(C=O)ccc21`, the IC50 was found to be 24.8 µM with MOLT-4 [1] and 33 µM in test [2]. Also, in the test with MOLT-4 [3], the “Ratio IC50” value is 0.75.

Consider `CC(=O)c1cc(C)cc(C)c1`, for which the IC50 (in the test with MOLT-4 [1]; in test [2]) was greater than 100 µM each time.

For the compound `CON(C)C(=O)c1ccc2c(c1)C(C)(C)CCC2(C)C`, the IC50 with MOLT-4 [1] is 9.9 µM; in test [2], 12.6 µM. Moreover, in the test on MOLT-4 [3], the “Ratio IC50” value was found to be 0.8.

Regarding `CC1(C)CCC(C)(C)c2cc(C(=O)c3ccccc3)c(O)cc21`, the IC50 was 28.3 µM with MOLT-4 [1] and 15.2 µM in test [2]. The “Ratio IC50” value with MOLT-4 [3] is given as 1.9.

Turning to `COc1cc2c(cc1C(C)=O)C(C)(C)CCC2(C)C`, the IC50 in the test with MOLT-4 [1] came to 11.9 µM; in test [2], 7 µM. The “Ratio IC50” value in the test on MOLT-4 [3] was 1.7.

For `CCC(=O)c1ccc2c(c1)C(C)(C)CCC2(C)C`, the half-inhibitory concentration (IC50) amounted to 21.5 µM with MOLT-4 [1] and 4.7 µM in test [2]. Moreover, the “Ratio IC50” value in the test with MOLT-4 [3] came to 4.6.

With `CC1(C)CCC(C)(C)c2cc(C(N)=O)ccc21`, the results for the IC50 (in the test on MOLT-4 [1]; in [2]) were 39.4 µM and 37 µM, respectively. For the same compound, the “Ratio IC50” value in the test with MOLT-4 [3] is given as 1.1.

Take `CC(C)(C)C(=O)c1cc2c(cc1O)C(C)(C)CCC2(C)C`: the IC50 in the test on MOLT-4 [1] worked out at 43.2 µM; in test [2], 41.5 µM. Further, the “Ratio IC50” value in the test with MOLT-4 [3] amounted to 1.

With `CC1(C)CCC(C)(C)c2cc(NC(=O)c3ccc(C(=O)O)cc3)ccc21` [TAMIBAROTENE], the IC50 in the test with Jurkat was 17.3 µM; in the test on HL-60, 6 µM; in the test with MOLT-4 [4], 19.5 µM; in the test on U-937, 20.2 µM.

In the case of `CC(=O)c1cc2c(cc1O)C(C)(C)CCC2(C)C`, the Activity turned out to be 10.1% in [5]; 37% in [6]; 2.1% in test [7]; 1.3% in test [8]; 11.1% with MOLT-4 [9]; 7% in the test with MOLT-4 [10]. In addition, the Activity in the test with MOLT-4 [11] worked out at 42.14%; in test [12], 23%; in the test on MOLT-4 [13], 46.76%; in test [14], 40%; in test [15] it was 10.1%; with MOLT-4 [16], 4%. The figures for the IC50 (with MOLT-4 [1]; in [2]) were 82.9 µM and 6.7 µM, respectively. For the same compound, the “Ratio IC50” value in the test on MOLT-4 [3] came out at 12.4.

In the case of `CC(C)C(=O)c1ccc2c(c1)C(C)(C)CCC2(C)C`, the values for the IC50 (in the test on MOLT-4 [1]; in test [2]) were 34.6 µM and 3.8 µM, respectively. For the same compound, the “Ratio IC50” value in the test with MOLT-4 [3] turned out to be 9.1.

In the case of `CC(=O)c1ccc(C)cc1C`, the IC50 (in the test on MOLT-4 [1]; in test [2]) was greater than 100 µM each time.

As to `CC1(C)CCC(C)(C)c2cc(C(=O)c3ccccc3)ccc21`, the results for the IC50 (in the test on MOLT-4 [1]; in test [2]) were 11.8 µM and 7 µM, respectively. The “Ratio IC50” value in the test with MOLT-4 [3] turned out to be 1.7.

Take `CC(O)c1ccc2c(c1)C(C)(C)CCC2(C)C` (racemic): the IC50 with MOLT-4 [1] is 34.4 µM; in [2], 39.3 µM. The “Ratio IC50” value in the test on MOLT-4 [3] came to 0.87.

For the compound `CC1(C)CCC(C)(C)c2cc(C(=O)O)c(O)cc21`, the IC50 in the test with MOLT-4 [1] was found to be 44.4 µM; in test [2], 29.7 µM. In addition, the “Ratio IC50” value with MOLT-4 [3] is recorded as 1.5.

Regarding `CC(=O)c1ccc2c(c1)C(C)(C)CCC2(C)C`, the IC50 with MOLT-4 [1] was determined as 66 µM; in test [2], 6.9 µM. Also, the “Ratio IC50” value in the test on MOLT-4 [3] stood at 9.6.

As for `CCC(=O)c1cc2c(cc1O)C(C)(C)CCC2(C)C`, the concentration for half-maximal inhibition (IC50) in the test on MOLT-4 [1] was 32.3 µM; in test [2] it was 4.7 µM. The “Ratio IC50” value with MOLT-4 [3] was determined as 6.9.

Consider `CC1(C)CCC(C)(C)c2cc(C(=O)O)ccc21`, for which the IC50 was 61.1 µM in the test with MOLT-4 [1] and greater than 100 µM in test [2].

Turning to `CC(C)C(=O)c1cc2c(cc1O)C(C)(C)CCC2(C)C`, the half-maximal inhibitory concentration (IC50) worked out at 31.9 µM in the test on MOLT-4 [1] and 6 µM in test [2]. In addition, the “Ratio IC50” value in the test with MOLT-4 [3] is given as 5.3.

Turning to `CC(=O)c1ccc(C)c(C)c1`, the IC50 (in the test with MOLT-4 [1]; in [2]) was greater than 100 µM each time.

`CC(=S)c1cc2c(cc1O)C(C)(C)CCC2(C)C`: the IC50 with MOLT-4 [1] was determined as 36.4 µM; in test [2], 6.9 µM. For the same compound, the “Ratio IC50” value with MOLT-4 [3] was found to be 5.3.
